Data taken from PubChem BioAssay.
Calls of active or inactive are those of the source.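 How the source made its calls, unless noted: active means visually confirmed hit in the image check and inhibition above 20%; inconclusive means visually confirmed hit but inhibition not above 20%; inactive means no visual hit in the image check.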

Legend:
[1] = inhibitors of TNFa-induced NFkB p65 translocation, primary screen, imaging, HUVEC, MLSMR starter and 10KST1 sets (AID 438;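 active means inhibition above 20% together with a positive visual image hit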;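 further: compound added about 3h40 before a 20 min TNFalpha stimulation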;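 on inhibition: signal is the nuclear over cytoplasmic p65 intensity ratio per well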); conditions: HUVEC TNFa-induced p65 nuclear translocation; cell count: measured here: nuclei count (cytotoxicity indicator), at 2.08 µM; inhibition: at 2 µM, stronger effect = higher value, 0% TNFa-plus-vehicle, 100% no-TNFa wells
[2] = endothelial E-selectin expression blockers – imaging, HUVEC, immunofluorescence, MLSMR starter and 10KST1 sets, primary screen (AID 487); conditions: HUVEC TNFalpha-induced E-selectin immunofluorescence imaging, at 2 µM; inhibition: stronger effect = higher value; nuclei count: measured here: cell number, toxicity;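 on inhibition: signal is fraction of cell area covered by stained E-selectin grains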;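 on nuclei count: 100% = median nuclei count of all wells on the same plate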
[3] = Primary imaging screen for DUSP6 inhibitors that restore phospho-Erk in transfected HeLa cells, chemical complementation (AID 609;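 active means compounds giving at least 50% inhibition in the cell-based MKP-3 phosphatase rescue imaging test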;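 on inhibition: phospho-Erk level distribution per well compared with pooled transfected vehicle control wells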); conditions: HeLa MKP-3 transfected, phospho-Erk imaging KS statistic, at 10 µM, cells stimulated with TPA for 15 min
[4] = biological target: Dual specificity protein phosphatase 6 (Homo sapiens) (UniProt Q16828); test: as above; conditions: HeLa MKP-3 transfected, phospho-Erk imaging KS statistic; at 10 µM; stronger effect = higher value; cells stimulated with TPA for 15 min
Chain of Dual specificity protein phosphatase 6 (Homo sapiens) (Q16828 whole entry, looked up): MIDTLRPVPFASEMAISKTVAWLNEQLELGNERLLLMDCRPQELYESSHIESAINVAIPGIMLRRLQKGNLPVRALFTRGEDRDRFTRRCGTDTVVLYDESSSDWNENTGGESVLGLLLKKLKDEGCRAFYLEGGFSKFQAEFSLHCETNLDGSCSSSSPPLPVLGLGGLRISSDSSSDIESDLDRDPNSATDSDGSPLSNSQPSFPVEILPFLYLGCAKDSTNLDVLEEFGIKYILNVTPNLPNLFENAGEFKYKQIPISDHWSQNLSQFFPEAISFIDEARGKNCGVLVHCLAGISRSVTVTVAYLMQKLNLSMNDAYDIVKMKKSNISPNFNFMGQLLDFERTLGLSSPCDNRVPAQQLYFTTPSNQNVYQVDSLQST

[5] = biological target: Voltage-gated potassium channel subunit beta-2 (Rattus norvegicus) (UniProt P62483); test: inhibitors of rat Kvbeta2 reductase activity – biochemical, NADPH fluorescence, primary screen (AID 622;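 active means fluorescence slope higher than the sample average by over 3 SD, cut at about -0.22 in these data, passing the limit was not always enough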;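 further: slope of raw intensity against log time taken from 70 to 1610 s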); conditions: recombinant KvBeta, 4-cyanobenzaldehyde reduction, at 10 µM, stronger effect = higher value
Chain of Voltage-gated potassium channel subunit beta-2 (Rattus norvegicus) (P62483 whole entry, looked up): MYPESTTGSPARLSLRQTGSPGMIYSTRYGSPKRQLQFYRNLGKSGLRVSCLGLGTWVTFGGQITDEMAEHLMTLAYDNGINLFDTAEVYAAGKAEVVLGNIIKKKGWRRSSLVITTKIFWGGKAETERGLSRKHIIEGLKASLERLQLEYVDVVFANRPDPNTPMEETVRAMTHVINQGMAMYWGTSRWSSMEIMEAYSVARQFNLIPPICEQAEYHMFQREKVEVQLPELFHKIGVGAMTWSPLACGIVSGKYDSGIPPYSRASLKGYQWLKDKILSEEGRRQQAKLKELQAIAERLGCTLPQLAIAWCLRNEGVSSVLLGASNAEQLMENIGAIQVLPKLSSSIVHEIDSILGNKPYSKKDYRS

[6] = biological target: Voltage-gated potassium channel subunit beta-2 (Rattus norvegicus) (UniProt P62483); test: enhancers of rat Kvbeta2 NADPH turnover – biochemical, NADPH fluorescence, primary screen (AID 623;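 active means NADPH fluorescence slope more negative than the mean of all samples by about 3 SD, 99.7% confidence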;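 further: fluorescence intensity change per second fitted from 20 to 320 s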); conditions: Recombinant KvBeta, NADPH fluorescence decrease slope, 10 min; at 10 µM; stronger effect = lower value
[7] = biological target: Muscarinic acetylcholine receptor M4 (Homo sapiens) (UniProt P08173); test: M4-linked GIRK flux change, two-sided – cell-based, HEK293 M4/GIRK, thallium flux, BTC-AM, M4 allosteric agonist project, primary screen (AID 625;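 active means fluorescence slope after compound addition differing from the mean of all tested samples at 99.7% confidence, mostly higher but some lower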;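 further: thallium influx through GIRK channels coupled to M4 in HEK293 cells with BTC-AM dye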); conditions: at 10 µM, actives lie on both sides
Chain of Muscarinic acetylcholine receptor M4 (Homo sapiens) (P08173 whole entry, looked up): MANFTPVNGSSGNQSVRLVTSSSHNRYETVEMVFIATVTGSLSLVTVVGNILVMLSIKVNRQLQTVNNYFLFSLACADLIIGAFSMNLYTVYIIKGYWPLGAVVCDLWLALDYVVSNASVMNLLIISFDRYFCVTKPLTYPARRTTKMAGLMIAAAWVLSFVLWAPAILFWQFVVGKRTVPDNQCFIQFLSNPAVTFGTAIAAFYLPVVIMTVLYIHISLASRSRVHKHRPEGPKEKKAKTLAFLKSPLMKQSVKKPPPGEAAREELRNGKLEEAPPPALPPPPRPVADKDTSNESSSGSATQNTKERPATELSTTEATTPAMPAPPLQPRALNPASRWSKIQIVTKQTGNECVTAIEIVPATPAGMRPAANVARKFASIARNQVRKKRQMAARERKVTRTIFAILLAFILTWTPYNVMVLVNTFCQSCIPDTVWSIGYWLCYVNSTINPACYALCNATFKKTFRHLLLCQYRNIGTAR
Procedure, shortened: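 System: HEK293 cells with M4 receptor and GIRK channels | Incubation: Cells overnight at 37 °C, BTC-AM loading 1 h, reads 2 min total | Technique: Kinetic BTC-AM fluorescence sampled at 1 Hz, 10 s pre-addition baseline | Measure: Post-addition slope, 15–24 s, of baseline-normalized fluorescence | Control set: Carbachol positive, DMSO negative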

[8] = inhibitors of larval lipid processing in zebrafish, primary screen, whole organism, PED6 fluorescence, gall bladder and intestine (AID 686;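 active means a full or partial loss of lipid-probe fluorescence in the fish gall bladder, intestine or both, judged by eye; inactive means no fluorescence loss, or compound toxic to the fish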;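 further: larvae 5 to 7 days old with five fish per well; signal comes from phospholipase A2 cleavage of quenched PED6 carried via bile; overnight exposure to compound and PED6 before scoring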); conditions: Zebrafish larvae PED6 lipid processing, fluorescence scoring; screened at 20 µM (by protocol)
Procedure, shortened: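 Test system – live zebrafish larvae aged 5-7 days, whole organism · Buffer or medium – E3 fish medium · Reagent – quenched phospholipase substrate PED6, 100 nM final, ingested by larvae · Doses – 20 µM single dose · Incubation – overnight compound and PED6 incubation · Technique – visual fluorescence microscopy scoring of gall bladder, gut · Read-out basis – visual per-well fluorescence inhibition score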

[9] = loss of swimming-algae plug formation – whole organism, Chlamydomonas reinhardtii, WT vs cilia-less mutant, absorbance, 96-well, primary screen (AID 463189;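 active means inhibition at or above 50% relative to wild type and mutant plate controls; inactive means inhibition below 50%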;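 further: 0% = wild type cc124 cells in DMSO and 100% = ciliumless bld1 mutant cells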); conditions: Chlamydomonas reinhardtii gravitaxis, OD600 absorbance, 2 days; at 10 µM; stronger effect = higher value
[10] = measured here: cell density z-score
[11] = measured here: nuclear c-Myc green intensity z-score
[12] = measured here: nuclear pErk red intensity z-score, stronger effect = higher value

Row | Compound | cell count [1] | inhibition [1] | inhibition [2] | nuclei count [2] [%] | z-score [3, 10] | z-score [3, 11] | z-score [3, 12] | inhibition [4] | fluorescence slope [5] | NADPH fluorescence slope [6] | fluorescence slope [7] | outcome [8] | inhibition [9]
1 | CCOc1ccc(-c2nc(C#N)c(NCC(C)C)o2)cc1 | 402 | -4% (inactive) | -45.5% (inactive) | 159 | -1.19 | -0.813 | 2.25 | -2.69% (inactive) | -0.474 (inactive) | -8e-05 (inactive) | 0.00573 (inactive) | inactive | -4.03% (inactive)
2 | COc1ccccc1C(=O)Nc1cc(Cl)ccc1O | 582 | -2.4% (inactive) | -76% (inactive) | 123 | -1.1 | 0.45 | 1.34 | 9.42% (inactive) | -0.431 (inactive) | -0.000129 (inactive) | 0.00516 (inactive) | inactive | 21.5% (inactive)
3 | CCOC(=O)c1[nH]c2ccc(F)cc2c1N=C(C)N(CC)CC | 621 | -7.1% (inactive) | -132% (inactive) | 100 | -2.41 | 0.938 | -0.403 | 1.9e-07% (inactive) | -0.497 (inactive) | -8.7e-05 (inactive) | 0.00509 (inactive) | inactive | -19.6% (inactive)
4 | CCSc1nnc(NC(NC(=O)c2ccco2)(C(F)(F)F)C(F)(F)F)s1 | 608 | -7.3% (inactive) | -13.8% (inactive) | 91.9 | -1.05 | -0.75 | -0.312 | -7.67% (inactive) | -0.483 (inactive) | -3.9e-05 (inactive) | 0.00455 (inactive) | inactive | -9.53% (inactive)
5 | CCOC(=O)Cn1nc(C)c2ccccc2c1=O | 579 | -1.2% (inactive) | -43.5% (inactive) | 154 | 1.29 | -0.0748 | 0.243 | 7.21% (inactive) | -0.515 (inactive) | -0.000104 (inactive) | 0.00507 (inactive) | inactive | -2.22% (inactive)
6 | CC1(C)Cc2nc3sc4c(N(CCO)CCO)ncnc4c3cc2CO1 | 383 | -7.2% (inactive) | 7.7% (inactive) | 82.1 | -1.35 | 0.534 | 1.17 | -4.59% (inactive) | -0.474 (inactive) | -1.1e-05 (inactive) | 0.00508 (inactive) | inactive | 36.1% (inactive)
7 | c1ccc(-n2ncc3c(NCC4CCCO4)ncnc32)cc1 (centres undefined) | 597 | -4% (inactive) | -84.5% (inactive) | 113 | -2.6 | -0.155 | 1.07 | 1.42% (inactive) | -0.389 (inactive) | -9.3e-05 (inactive) | 0.00807 (inactive) | inactive | -15.2% (inactive)
8 | COc1ccc2[nH]cc(C(=O)CN(C)CCc3ccc(OC)c(OC)c3)c2c1 | 516 | -15.4% (inactive) | -59.5% (inactive) | 137 | 0.922 | -0.876 | 1.1 | -14.6% (inactive) | -0.476 (inactive) | -7.3e-05 (inactive) | 0.00394 (inactive) | inactive | -1.18% (inactive)
9 | CCN(CC)Cc1cc(C(C)=O)ccc1OCC(C)C | 639 | 1.8% (inactive) | 3.7% (inactive) | 164 | -0.466 | 0.382 | -0.997 | -5.62% (inactive) | -0.462 (inactive) | -4.7e-05 (inactive) | 0.00565 (inactive) | inactive | 29.4% (inactive)
10 | O=c1[nH]c2sc3c(c2c(=O)n1Cc1ccccc1)CCC3 | 602 | -2.5% (inactive) | -99.8% (inactive) | 146 | 0.896 | 0.335 | -0.051 | 9.07% (inactive) | -0.453 (inactive) | -0.000103 (inactive) | 0.00552 (inactive) | inactive | -9.09% (inactive)
11 | CCc1nc(NCCN2CCOCC2)c(C#N)c2c1CCCC2 | 358 | -2.8% (inactive) | -19.6% (inactive) | 79.7 | -0.865 | 0.944 | 0.38 | 11.4% (inactive) | -0.595 (inactive) | 4.1e-06 (inactive) | 0.00436 (inactive) | inactive | 30.2% (inactive)
12 | O=C1CC(c2ccco2)CC(O)=C1C=NCCN1CCN(C2CC(=O)N(c3ccccc3)C2=O)CC1 (centres undefined) | 378 | -0.3% (inactive) | -133% (inactive) | 162 | -1.98 | 0.592 | 0.0438 | -4.78% (inactive) | -0.462 (inactive) | -6e-05 (inactive) | 0.00456 (inactive) | inactive | -7.38% (inactive)
13 | OCCN=C(c1ccccc1)C12CN3CN(CN(C3)C1)C2 | 568 | -5.7% (inactive) | -133% (inactive) | 150 | 0.238 | -2.23 | 0.262 | 15.4% (inactive) | -0.48 (inactive) | -2.2e-05 (inactive) | 0.0051 (inactive) | inactive | 7.41% (inactive)
